High-throughput results (PubChem)
KCNK9 inh = inhibitors of human KCNK9 two-pore domain potassium channel; Q9NPC2; HEK293 KCNK9, FluxOR thallium flux fluorescence; active compounds read low; B-score at 10 µM; actives 1.2% (n = 310,000); AID 488922;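 active means ratio B-score over 3 SD below the library mean, with starting fluorescence within 5 SD of its mean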;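 further: negative B-score means less thallium flux so channel inhibition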
hERG rescue = compounds protecting human hERG from proarrhythmic drug block; CHO-hERG, FluxOR thallium flux, dofetilide IC70 present; activation (rescue from dofetilide block), less the hit threshold, % at 10 µM; actives 0.51% (n = 310,000); AID 1511;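 active means activation above the mean of controls blocked by dofetilide plus 5 SD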;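 further: thallium influx through hERG after potassium depolarization seen as dye fluorescence rise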
KCNQ1 pot = potentiates or activates the human KCNQ1 potassium channel | P51787 | CHO-K1 KCNQ1, thallium flux FluxOR fluorescence; active compounds read high | B-score at 10 µM | actives 0.35% (n = 310,000);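 active means fluorescence ratio B-score, a plate-corrected score, at least three library SD, with initial intensity B-score within 5 SD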
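assay system = KCNQ1-transfected CHO-K1 cells | medium = assay buffer with matched DMSO | probe or stimulus = depolarizing K+/Tl+ stimulus, K2SO4 and Tl2SO4 each 12.5 mM in 5x stock | dosing = single dose | incubation = dye 90 min, compound 20 min, room temperature | detection = kinetic FluxOR fluorescence, 10 s baseline plus 110 s post-stimulus | evaluation = ratio B score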
KCNQ1 block = inhibitors of human KCNQ1 potassium channel; CHO-K1 KCNQ1, FluxOR thallium flux fluorescence; active compounds read high; B-score at 10 µM; actives 1.3% (n = 310,000); AID 2642;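 active means compounds whose thallium flux B-score, printed positive for inhibition, exceeds three library SD while starting fluorescence stays within three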;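 further: channel opened by potassium depolarization with thallium stimulus after 20 min compound exposure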
KCNK3 inh = human KCNK3 channel inhibition, primary screen. O14649. CHO-KCNK3 thallium flux, FluxOR fluorescence; active compounds read low. actives 0.84% (n = 340,000). B-score at 10 µM;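 active means B-score under library mean minus 4 SD, starting fluorescence ratio at most library mean plus 5 SD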;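 further: more negative B-score means stronger inhibition of thallium flux through KCNK3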
Target sequence (O14649 whole entry, looked up): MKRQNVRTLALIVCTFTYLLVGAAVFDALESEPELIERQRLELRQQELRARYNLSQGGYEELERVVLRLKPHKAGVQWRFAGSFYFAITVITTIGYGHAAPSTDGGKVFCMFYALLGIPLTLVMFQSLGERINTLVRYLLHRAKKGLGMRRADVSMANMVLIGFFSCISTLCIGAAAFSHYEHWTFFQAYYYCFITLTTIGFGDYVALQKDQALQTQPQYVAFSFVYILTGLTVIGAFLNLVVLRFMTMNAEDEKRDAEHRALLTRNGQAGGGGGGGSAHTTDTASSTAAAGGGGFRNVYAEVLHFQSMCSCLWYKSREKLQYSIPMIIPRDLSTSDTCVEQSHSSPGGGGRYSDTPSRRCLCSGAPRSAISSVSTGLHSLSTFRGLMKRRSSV
PHOSPHO1 block = blocks human PHOSPHO1 phosphatase activity. recombinant PHOSPHO1, absorbance phosphatase assay. actives 1.1% (n = 290,000). inhibition, % at 13.3 µM. Q8TCT1; in the data active means inhibition above about 60%
Target sequence (Q8TCT1 whole entry, looked up): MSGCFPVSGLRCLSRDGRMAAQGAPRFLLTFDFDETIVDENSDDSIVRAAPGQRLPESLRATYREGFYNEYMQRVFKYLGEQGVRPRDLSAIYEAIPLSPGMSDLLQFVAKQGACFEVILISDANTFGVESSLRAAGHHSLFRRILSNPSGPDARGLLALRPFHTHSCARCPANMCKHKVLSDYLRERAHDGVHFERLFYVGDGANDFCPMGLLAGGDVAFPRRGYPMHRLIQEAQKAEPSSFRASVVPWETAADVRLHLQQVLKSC
Of the large screens only hits and unclear results are named; the others gave an inactive call. An excerpt weighted towards active compounds, which were near 4% of everything screened.

COc1ccc(C(=O)OCC(=O)NC2CCCC2)cc1OC	none
O=C(O)CC1(CC(=O)Nc2cc(C(F)(F)F)cc(C(F)(F)F)c2)CCCCC1	KCNQ1 block 7
CCOc1ccccc1NC(=O)CN1C(=O)CSC(C)C1=O (centres undefined)	PHOSPHO1 block 65
CCCc1cc(=O)n2[nH]cc(-c3ccc(Cl)cc3)c2n1	KCNQ1 pot 10
O=C(NNC(=O)C12CC3CC(CC(Cl)(C3)C1)C2)c1ccncc1	none (no result: PHOSPHO1 block)
CCN(CC)c1ccc(/C=N/Nc2ccccc2)c(O)c1	PHOSPHO1 block 91
CCOC(=O)c1cc(-c2ccccc2)sc1NC(=O)C(C)N1C(=O)c2ccccc2C1=O (centres undefined)	KCNK9 inh -8
Cc1cccc(NC(=O)c2ccc(C(=O)c3ccccc3)cc2)n1	none (no result: PHOSPHO1 block)
O=C1CCCC(=O)C1=C1SCCCS1	none
COc1cc2ccccc2cc1C(=O)N(CCN(C)C)c1nc2c(C)cccc2s1	none
CCOC(=O)c1cc(CC)sc1NC(=O)Cc1ccsc1	KCNK3 inh -9
Cc1cccc(C(=O)NC(=S)NNC(=O)COc2ccc(Cl)cc2)c1	KCNQ1 pot 59
CC(C)(C)C1=CC=C(C(C)(C)C)C(=O)C1=O	KCNQ1 block 10, PHOSPHO1 block 67 (no result: KCNK3 inh)
COc1ccc(N=c2oc3cc(O)ccc3cc2C(=O)Nc2ccccn2)cc1OC	KCNK9 inh -6.84, KCNQ1 block 9
Cc1sc(NC(=O)c2ccco2)c(C(c2ccc(F)cc2)N2CCN(C)CC2)c1C (centres undefined)	KCNQ1 block 7
CCC(C)(C)n1nnnc1C(c1ccncc1)N1CCN(c2cccc(OC)c2)CC1 (centres undefined)	none
CC12CN3CCN(CC(C3)/C1=N\N=C1/C3CN4CCN(C3)CC1(C)C4)C2	none
CCOC(=O)N1CCC(=NNC(=O)COc2ccc(C#N)cc2)CC1	none
Nc1cc(=O)[nH]c(SCc2nc3ccccc3n2Cc2ccccc2)n1	hERG rescue 6.1
CC(=O)c1ccc(-n2c(-c3cc(-c4ccco4)[nH]n3)n[nH]c2=S)cc1	PHOSPHO1 block 97
COc1ccc(N2CCN(C(=O)CCCCn3c(=O)[nH]c4ccsc4c3=O)CC2)cc1	none
CN(C(=O)C12CC3CC(CC(C3)C1)C2)C1CCS(=O)(=O)C1 (centres undefined)	none
COc1cccc(NC(=S)NNC(=O)c2c([N+](=O)[O-])c(C)nn2C)c1	PHOSPHO1 block 82
COC(=O)C(Cc1ccccc1)NC(=O)C12CC3CC(CC(C3)C1)C2 (centres undefined)	none
CC(C)n1c(SCC(=O)N2CCN(C)CC2)nc2c1c(=O)n(C)c(=O)n2C	none
Cc1nn(Cc2ccc(C(=O)NN)o2)c(C)c1Cl	none
O=C(COC(=O)c1c2c(nc3ccccc13)/C(=C\c1ccco1)CC2)NC1CCCC1	KCNK3 inh -9.39 (no result: KCNK9 inh, hERG rescue, KCNQ1 pot, KCNQ1 block, PHOSPHO1 block)
O=C(N/N=C/c1ccc(-c2cccc([N+](=O)[O-])c2)o1)[C@H]1C[C@@H]1c1ccccc1	KCNK9 inh -10
O=C(Nc1nc2ccc(SC(F)F)cc2s1)c1ccc(NS(=O)(=O)c2ccc(F)c(F)c2)cc1	KCNK9 inh -6.77
Cc1nc(C)c(-c2ccc(SCC(=O)Nc3ccccc3)nn2)s1	none
C(=N\N1CCN(Cc2ccccc2)CC1)/c1ccccc1	none
COc1ccc(N2CCN(S(=O)(=O)c3ccc(-c4cc(C)no4)s3)CC2)cc1	none
CCCCCCSc1nsc(NC(=O)CCC)n1	KCNQ1 block 6
CS(=O)(=O)c1ccc2nc(NC(=O)c3ccc(NS(=O)(=O)c4ccc(F)c(F)c4)cc3)sc2c1	none
N=c1n(CCN2CCCC2)c2ccccc2n1CC(O)c1ccc(Cl)c(Cl)c1 (centres undefined)	none
COc1cc(NC(=O)c2ccccc2)c(OC)cc1Cl	none
Cc1ccc(NC(=O)c2ccccc2OCc2c(C)noc2C)cc1S(=O)(=O)N(C)C	none (no result: KCNK9 inh, hERG rescue, KCNQ1 pot, KCNQ1 block, PHOSPHO1 block)
Cc1ccc(-c2n[nH]c(=S)nc2-c2ccc(C)cc2)cc1	hERG rescue 6.7
COc1ccccc1-n1cnc2sc(C)c(C)c2c1=O	hERG rescue 6.0
COc1ccccc1C(=O)CN1C(=O)NC2(CCCc3ccccc32)C1=O (centres undefined)	none (no result: KCNK9 inh, hERG rescue, KCNQ1 pot, KCNQ1 block, PHOSPHO1 block)
CCCSc1nc(C)c(-c2csc(C(C#N)=C3CCCC3)n2)cc1C#N	PHOSPHO1 block 74
S=c1[nH]nc(-c2ccco2)n1Cc1ccccc1	PHOSPHO1 block 79 (no result: KCNK9 inh, hERG rescue, KCNQ1 pot, KCNQ1 block)
CCOC(=O)c1c(NC(=O)c2ccco2)sc2c1CCCC2	none
O=C(O)C(Cc1ccccc1)N1C(=O)c2cccc3cccc(c23)C1=O (centres undefined)	none
C=CCn1c(-c2c[nH]c3ccccc23)n[nH]c1=S	PHOSPHO1 block 101
CCN(CC)c1ccc(C=Nc2ccccc2)c(O)c1	none
N=C1/C(=C/c2ccc(-c3cccc(C(=O)O)c3)o2)C(=O)N=C2SC=C(c3ccccc3)N12	KCNQ1 block 7
O=C(c1scc2c1CCCC2)N1CCOCC1	none
[O-][n+]1c2c(c3c4non(O)c4ccc31)CCCC2	KCNQ1 block 6
CC(C)c1ccc(S(=O)(=O)c2cnc(=S)[nH]c2N)cc1	none
Cn1cc(C(=O)C(=O)N2CCCCC2)c2ccccc21	none (no result: KCNK9 inh, hERG rescue, KCNQ1 pot, KCNQ1 block, PHOSPHO1 block)
Cc1ccc(-c2cnn(-c3cccc([N+](=O)[O-])c3)c2N)cc1	none
COCCNC(=O)CN(C(=O)CCC(=O)Nc1ccccn1)c1ccccc1F	none
S=C1NC2(CCCCC2)N=C1c1ccccc1	none
Cc1nc2c3ccccc3n(CCN3CCCCC3)c2s1	none (no result: KCNK3 inh)
Cc1ccc(NC(=O)CN(C)C(=O)c2ccc(NC(=O)CC3SC(N4CCCC4)=NC3=O)cc2)cc1 (centres undefined)	none (no result: PHOSPHO1 block)
COc1ccc(C(=O)Nc2ccc(C3CC3(Cl)Cl)cc2)cc1 (centres undefined)	PHOSPHO1 block 71
O=C(Cc1ccc(Br)c2ccccc12)N/N=C/c1ccccn1	KCNK9 inh -7.1
CCOC(=O)c1cc(C#N)c(N2CCN(C)CC2)nc1-c1ccccc1	none
CC(C)NC(=O)CC1(C(=O)NCc2ccc(Cl)cc2)CCCC1	none
CC(=Nc1cccc(C)c1)c1sc2ccccc2c1O	KCNK9 inh -7
Cc1nc(Nc2ccc(Cl)c(Cl)c2)sc1C(=O)Nc1ccccc1	none
Cc1ccc(Nc2nc(-c3cccs3)cs2)nc1	hERG rescue 6.1
COc1ccc(S(=O)(=O)Nc2nnc(C(C)(C)C)s2)cc1	PHOSPHO1 block 98
Cc1ccc(S(=O)(=O)Nc2cc3c4c(c2)CC(=O)N4CCC3)cc1	none (no result: PHOSPHO1 block)
